Active and inactive are the calls of the source. No cut-off for these calls is given here. Peptide text beside a SMILES is read from it. * marks the point of attachment. Cbz = O=C(OCc1ccccc1)*
Key:
[1] = Inhibition of chymotryptic-like of purified human 20S proteasome using Suc-LLVY-AMC as substrate after 30 mins by fluorescence assay
Procedure, shortened: (§1)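 Purified human 20S core at 1 nM in 50 mM Tris-HCl pH 7.5 with 0.03% SDS, 37 °C. Fluorogenic substrate was used at its Km. Released AMC was read at ex 380/em 460 nm every minute for 30 min. The maximal (linear) rate was used to derive IC50. Each value is the mean of three or more independent experiments.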

[2] = Inhibition of caspase-like of purified human 20S proteasome using Z-LLE-AMC as substrate after 30 mins by fluorescence assay; procedure, shortened: as §1
[3] = Inhibition of chymotryptic-like of purified human 20S immunoproteasome
[4] = Inhibition of tryptic-like of purified human 20S proteasome using Boc-LRR-AMC as substrate after 30 mins by fluorescence assay; procedure, shortened: as §1
[5] = species on record: Homo sapiens; test: Reversible inhibition of purified human 20S proteasome at pH >7.5
Procedure, shortened: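 Compound preincubated in assay buffer (50 mM Tris-HCl, 0.03% SDS) at pH 7.5 or 8.0 for varying times before enzyme addition. Residual inhibition of 1 nM purified human 20S proteasome then read by fluorogenic AMC release at 37 °C over 30 min.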

[6] = species on record: Homo sapiens; test: Irreversible inhibition of chymotryptic-like of purified human 20S proteasome assessed as Suc-LLVY-AMC substrate at 0.5 to 1 uM
Procedure, shortened: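 Suc-LLVY-AMC 50 μM (Km). AMC fluorescence λex 380/λem 440. Vmax taken from linear portions and plotted against [E]. An irreversible inhibitor intersects the horizontal axis rather than passing through the origin.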

[7] = species on record: Homo sapiens; test: Irreversible inhibition of chymotryptic-like of purified human 20S proteasome assessed as Suc-LLVY-AMC substrate at 10 to 50 uM measured after drug washout
[8] = test system: HeLa; test: Inhibition of 20S proteasome in TNFalpha-stimulated human HeLa cells assessed as accumulation of ubiquitinylated cellular proteins at 1 uM after 2 hrs using DAPI staining by fluorescence confocal microscopic analysis; type: cell-based
Procedure, shortened: (§2)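 HeLa cells grown on glass coverslips in MEM with 10% FBS and penicillin/streptomycin. Treated 2 h with 1.0 μM compound or 0.1% DMSO vehicle, TNFα 20 ng/mL stimulation for 2 h. Fixed in 4% paraformaldehyde, permeabilized with 0.5% Triton, blocked in 5% BSA/0.05% Tween-20. […] anti-ubiquitin (P4D1) 1:250 overnight at 4 °C, then Alexa546 secondary; DAPI nuclear stain. DIC and confocal imaging, with quantification of ubiquitin fluorescence intensity.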

[9] = test system: HeLa; test: Inhibition of 20S proteasome in TNFalpha-stimulated human HeLa cells assessed as accumulation of ubiquitinylated cellular proteins at 1 uM after 2 hrs using DAPI staining by DIC image analysis; type: cell-based; procedure, shortened: as §2
[10] = test system: HeLa; test: Inhibition of 26S proteasome-mediated IkappaBalpha proteasomal degradation in TNFalpha-stimulated human HeLa cells at 1 uM treated 30 mins before TNFalpha challenge measured after 30 mins using DAPI staining by confocal microscopy analysis; type: cell-based
Procedure, shortened: (§3)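 HeLa cells on coverslips in MEM with 10% FBS were pretreated 30 min with 1 μM compound or 0.1% DMSO vehicle, then given 20 ng/mL TNFα for 30 min or left unstimulated. Fixed in paraformaldehyde, permeabilized with Triton, blocked in BSA/Tween. Mouse anti-IκBα (L35A5) 1:250 overnight at 4 °C, then Alexa-labelled secondary; DAPI counterstain. Confocal imaging with quantified IκBα fluorescence intensity; p-value versus vehicle/TNFα.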

[11] = test system: HeLa; test: Inhibition of 26S proteasome-mediated IkappaBalpha proteasomal degradation in human HeLa cells at 1 uM after 30 mins using DAPI staining by confocal microscopy analysis; type: cell-based; procedure, shortened: as §3
[12] = species on record: Homo sapiens; test: Reversible inhibition of chymotryptic-like of purified human 20S proteasome assessed as Suc-LLVY-AMC substrate at 1 uM measured after drug washout
Procedure, shortened: (§4)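 Washout assay. Human 20S proteasome (1 nM) was exposed to vehicle or inhibitor (1 or 10 μM), then assayed for CT-L activity with Suc-LLVY-AMC as in the main assay. The mixture was washed through a 10K centrifugal filter with 500 volumes of reaction buffer. Retentate CT-L activity was compared with the prewash activity.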

[13] = species on record: Homo sapiens; test: Irreversible inhibition of chymotryptic-like of purified human 20S proteasome assessed as Suc-LLVY-AMC substrate at 1 uM measured after drug washout; procedure, shortened: as §4

SMILES | IC50 [1] [µM] | IC50 [2] [µM] | IC50 [3] [µM] | IC50 [4] [µM] | also measured
NC[C@@H]1[C@H]2CN3C(=O)c4cccn4[C@@H]4NC(N)=N[C@@]43[C@@H]2[C@]2(N=C(N)N[C@H]2O)[C@H]1Cl [listing 1 of 2 here] | 2.5 | 1.6 | 2.3 | – | –
NC[C@@H]1[C@H]2CN3C(=O)c4cccn4[C@@H]4NC(N)=N[C@@]43[C@@H]2[C@]2(N=C(N)N[C@H]2O)[C@H]1Cl [listing 2 of 2 here] | – | – | – | – | inhibition [5]: Active; inhibition [6]: Active; inhibition [7]: Active; inhibition [8]: Active; inhibition [9]: Active; inhibition [10]: Active; inhibition [11]: Active
O=C1N[C@H]2n3c(cc(Br)c3Br)C(=O)N3CCC[C@]23N1 (racemic) [DIBROMOPHAKELLSTATIN] | 11.9 | 16.1 | 6.2 | > 100 | –
NC[C@@H]1[C@H]2CN3C(=O)c4cccn4[C@@H]4NC(N)=N[C@@]43[C@@H]2[C@]2(N=C(N)N[C@H]2O)[C@H]1Cl (racemic) | 5.5 | 3 | 4 | > 100 | –
CC(C)C[C@@H](C=O)NC(=O)[C@H](CC(C)C)NC(=O)[C@H](CC(C)C)NC(=O)OCc1ccccc1 (Cbz-Leu-Leu-Leu-aldehyde) | – | – | – | – | inhibition [12]: Active
CC[C@H](C)[C@H](NC(=O)[C@H]([C@@H](C)CC)N(C)C(C)=O)C(=O)N[C@H](C(=O)N[C@@H](CC(C)C)C(=O)[C@@]1(C)CO1)[C@@H](C)O | – | – | – | – | inhibition [13]: Active

The next lines start with results.

IC50 [1] [µM] | IC50 [2] [µM] | IC50 [3] [µM] | IC50 [4] [µM] | SMILES | also measured
> 100 | > 100 | > 100 | > 100 | O=c1c2cc(Br)c(Br)n2cc2n1CCC2 | –
25.3 | 27.1 | 18.7 | > 100 | NC1=N[C@]23CCCN2C(=O)c2cc(Br)c(Br)n2[C@@H]3N1 (racemic) [DIBROMOPHAKELLIN] | –
